Screening results as filed in PubChem BioAssay.
Diaph act CS = diaphorase activation or chemical reduction counter-screen | Diaphorase/resazurin coupled assay, resorufin fluorescence, 16 min; active compounds read high; 1 = vehicle wells, 0 = NADH-free wells | activation factor at 20 µM | 190,000 tested, 0.005% active | AID 1229;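 active = diaphorase activity raised at least twofold by the compound at 20 µM; inactive = activation factor below 2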
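System – purified diaphorase enzyme from Clostridium kluyveri · Input – enzyme 0.07 U/mL final · Also added – final NADH 0.114 mM, resazurin 0.1 mM · Measured by – fluorescence of resorufin, 544 nm excitation, 590 nm emission · Timing – 16 min enzyme reaction, ambient temperature · Measure – resorufin increase flagging diaphorase activators or reducers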
FLuc inh counter = inhibits firefly luciferase, flagging false hits in luciferase inhibition screens | P08659 | ATPLite firefly luciferase biochemical luminescence, 10 min | inhibition, % at 10 µM | 200,000 tested, 1.5% active;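 active = inhibition above about 50% when tested at 10 µM, limit read from the data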
FLuc stim CS = firefly luciferase counter-screen for stimulation assays | P08659 | ATPlite luciferase biochemical, luminescence, 10 min; 0 = ATP-free wells, 1 = DMSO control | activation factor at 10 µM | 200,000 tested, under 10 active | AID 1027;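 active = luciferase activation factor, scaled between plate controls, of at least 2 with compound at 10 µM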
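Assay system: Luciferase/luciferin reagent mix; Medium: PBS as buffer for the ATP substrate; Dosing: test compounds dosed from 2 mM stocks in 100% DMSO; Times: 10 min, room temperature; Signal: luminescence from luciferase reaction; Read-out: luciferase activation; Controls: No-ATP low control, compound-free enzyme-plus-ATP high control.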
PMI activator = activators of human phosphomannose isomerase; P34949; purified human PMI, coupled resazurin fluorescence, 20 min; active compounds read high; 1 = vehicle control, 0 substrate-free wells; activation factor at 20 µM; 190,000 tested, 0.005% active;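 active = activation factor of 2 or more at 20 µM, relative to plate controls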
Target sequence (P34949 whole entry, looked up): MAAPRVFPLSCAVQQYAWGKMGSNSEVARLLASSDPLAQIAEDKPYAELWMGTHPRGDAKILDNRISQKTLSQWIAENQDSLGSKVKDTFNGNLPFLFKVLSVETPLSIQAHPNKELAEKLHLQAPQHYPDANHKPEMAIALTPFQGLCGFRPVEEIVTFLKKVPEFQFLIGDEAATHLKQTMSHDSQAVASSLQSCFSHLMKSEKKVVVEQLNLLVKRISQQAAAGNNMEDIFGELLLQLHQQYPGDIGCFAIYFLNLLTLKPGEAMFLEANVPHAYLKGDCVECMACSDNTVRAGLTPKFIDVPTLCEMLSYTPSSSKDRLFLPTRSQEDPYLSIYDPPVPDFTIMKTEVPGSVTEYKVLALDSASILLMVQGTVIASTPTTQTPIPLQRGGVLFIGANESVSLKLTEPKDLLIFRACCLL
PMI act satM6P = increases human PMI activity with near-saturating mannose 6-phosphate; P34949; coupled PMI enzyme assay, resazurin fluorescence, 20 min; active compounds read high; 1 = untreated enzyme, 0 = substrate-free blank; 190,000 tested, 0.34% active; activation factor at 20 µM;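 active = activation factor of 2 or more at 20 µM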
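Test system: human phosphomannose isomerase with PGI, G6PDH, diaphorase coupling enzymes; amount: 15 ng/mL PMI; incubation: enzyme reaction with compound 20 min at room temperature; technique: resorufin fluorescence (Ex 544/Em 590 nm) from resazurin via diaphorase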
Diaphorase inh = diaphorase inhibition or chemical oxidation counter-screen | diaphorase resazurin-to-resorufin fluorescence, NADH, 16 min; bacterial (C. kluyveri) enzyme, not human | inhibition, % at 20 µM | 190,000 tested, 0.69% active;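 active = primary screen inhibition at 20 µM above a set limit, cut at about 50% in these data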;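 also: plate controls were DMSO with full reaction for no effect and wells lacking NADH for full effect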
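controls = No-NADH positive control and DMSO neutral control | system = Clostridium kluyveri diaphorase enzyme | timing = reaction incubation of 16 min at room temperature | signal = resorufin fluorescence 544/590 nm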
* = called active by the depositor. An excerpt weighted towards active compounds, which were near 2.5% of everything screened.

What do the screens show for `C/C(=N\NC(=O)COc1ccc(C(C)(C)C)cc1)c1ccc(-n2ccnc2)cc1`?
Diaph act CS: 0.9; FLuc inh counter: 79.8*; FLuc stim CS: 0.2; PMI activator: 0.8; PMI act satM6P: 0.8; Diaphorase inh: 8.5

What do the screens show for `Cc1ccc2c(c1)[C@H]1OCC[C@H]1[C@@H](c1ccncc1)N2`?
Diaph act CS: 0.8; FLuc inh counter: -2.5; FLuc stim CS: 1; PMI activator: 0.8; PMI act satM6P: 0.8; Diaphorase inh: 17.5

How did Cc1nc2cc(-c3ccccc3)sc2c(=O)n1N do in these assays?
Diaph act CS: 1.1; FLuc inh counter: 88.8*; FLuc stim CS: 0.1; PMI activator: 1; PMI act satM6P: 1.1; Diaphorase inh: -5.6

Results for COc1cc2nc(=S)n3[nH]c(COc4ccccc4C)nc3c2cc1OC ?
Diaph act CS: 0.1; FLuc inh counter: -5.6; FLuc stim CS: 1.1; PMI activator: 0.9; PMI act satM6P: 1.1; Diaphorase inh: 91.3*

Results for COc1cccc(/C=N/Nc2nc3ccccc3n3cnnc23)c1 ?
Diaph act CS: 0.9; FLuc inh counter: -8.6; FLuc stim CS: 1.1; PMI activator: 1.2; PMI act satM6P: 1.4; Diaphorase inh: 9.0

What do the screens show for `NNc1nc(-c2ccccc2)cs1`?
Diaph act CS: 0.9; FLuc inh counter: 2.9; FLuc stim CS: 1; PMI activator: 1.6; PMI act satM6P: 2*; Diaphorase inh: 14.1

What do the screens show for `COc1cc(C(=O)Oc2c(CN3CCOCC3)cc(Cl)c3cccnc23)cc(OC)c1OC`?
Diaph act CS: 0.4; FLuc inh counter: -6.4; FLuc stim CS: 1.1; PMI activator: 0.6; PMI act satM6P: 0.6; Diaphorase inh: 58.1*

What do the screens show for `CCOc1c(Cl)cc(C(=O)Nc2cccc(C(=O)O)c2)cc1Cl`?
Diaph act CS: 0.8; FLuc inh counter: 23.2; FLuc stim CS: 0.8; PMI activator: 1.1; PMI act satM6P: 1.1; Diaphorase inh: 20.4

What do the screens show for `Cc1ccn2cc(-c3cccc(NS(C)(=O)=O)c3)nc2c1`?
Diaph act CS: 0.9; FLuc inh counter: 58.2*; FLuc stim CS: 0.4; PMI activator: 0.9; PMI act satM6P: 0.9; Diaphorase inh: 7.6

What do the screens show for `CN(Cc1c(O)ccc2c1oc(=O)c1ccccc12)C1CCCCC1`?
Diaph act CS: 0.1; FLuc inh counter: -4.3; FLuc stim CS: 1; PMI activator: -0.1; PMI act satM6P: -0.1; Diaphorase inh: 93.8*

Results for Cn1c(=O)c2c(nc(CN3CCOCC3)n2CC(O)CO)n(C)c1=O (configuration not stated) ?
Diaph act CS: 0.9; FLuc inh counter: -2.5; FLuc stim CS: 1; PMI activator: 0.9; PMI act satM6P: 1; Diaphorase inh: 5.1

How did Cc1ccc(/C=N/Nc2ccc(C(=O)O)cc2)o1 do in these assays?
Diaph act CS: 0.9; FLuc inh counter: 3.6; FLuc stim CS: 1; PMI activator: 1.1; PMI act satM6P: 1.1; Diaphorase inh: 7.8

What do the screens show for `O=C1S/C(=C/c2ccc(N3CCOCC3)o2)C(=O)N1Cc1ccc(F)cc1`?
Diaph act CS: 0.7; FLuc inh counter: -0.3; FLuc stim CS: 1; PMI activator: 0.7; PMI act satM6P: 0.5; Diaphorase inh: 28.5

How did CCCCCCOc1ccc(NC(=O)CC2C(=O)N(CC)C(=S)N2Cc2ccco2)cc1 (configuration not stated) do in these assays?
Diaph act CS: 0.8; FLuc inh counter: -8.6; FLuc stim CS: 1.1; PMI activator: 0.9; PMI act satM6P: 0.9; Diaphorase inh: 21.1

What do the screens show for `Cn1c(O)c(C2=c3ccccc3=NC2=O)[nH]c1=S`?
Diaph act CS: 1; FLuc inh counter: 4.4; FLuc stim CS: 1; PMI activator: 1; PMI act satM6P: 0.9; Diaphorase inh: -4.9

What do the screens show for `CC[C@@H](C)[C@H](NC(=O)C1CCN(C(=O)[C@@H](NS(=O)(=O)c2ccc(C)cc2)C(C)C)CC1)C(=O)O`?
Diaph act CS: 0.9; FLuc inh counter: 2.3; FLuc stim CS: 1; PMI activator: 1; PMI act satM6P: 1; Diaphorase inh: 5.6

How did O=C(/C=C/c1ccco1)Nc1cccc2cccnc12 do in these assays?
Diaph act CS: 0.4; FLuc inh counter: 26.9; FLuc stim CS: 0.7; PMI activator: 1.1; PMI act satM6P: 0.7; Diaphorase inh: 63.3*

How did CCN1CCN(Cc2ccc(NC(=O)Nc3ccccc3)cc2)CC1 do in these assays?
Diaph act CS: 0.9; FLuc inh counter: 64.2*; FLuc stim CS: 0.4; PMI activator: 0.8; PMI act satM6P: 0.8; Diaphorase inh: 11.6

How did COc1ccc(S(=O)(=O)N(C)CC(=O)Nc2ccc(C(F)(F)F)cc2)cc1Cl do in these assays?
Diaph act CS: 0.8; FLuc inh counter: 0.5; FLuc stim CS: 1; PMI activator: 0.9; PMI act satM6P: 0.9; Diaphorase inh: 17.4

What do the screens show for `Cc1ccc(/C=C/C(=O)Nc2ccc(N(C)C)cc2)o1`?
Diaph act CS: 0.9; FLuc inh counter: 66.6*; FLuc stim CS: 0.3; PMI activator: 0.9; PMI act satM6P: 0.7; Diaphorase inh: 9.9

How did Cc1ccc(NC(=O)c2ccc3c(c2)OCCO3)cc1 do in these assays?
Diaph act CS: 0.9; FLuc inh counter: 89.0*; FLuc stim CS: 0.1; PMI activator: 1; PMI act satM6P: 1; Diaphorase inh: 10.3

Results for CCC(C)(C)NC(=O)Cc1ccc(F)cc1 ?
Diaph act CS: 1.3; FLuc inh counter: -6.5; FLuc stim CS: 1.1; PMI activator: 1.1; PMI act satM6P: 1.2; Diaphorase inh: -26.4

Results for Cc1ccc2cc3c(N)c(C(=O)N4CC(=O)Nc5ccccc54)sc3nc2c1 ?
Diaph act CS: 0.9; FLuc inh counter: -1.7; FLuc stim CS: 1; PMI activator: 1.3; PMI act satM6P: 2.1*; Diaphorase inh: 12.4

How did Cc1ccc(-c2cn3cccc(C)c3n2)cc1 do in these assays?
Diaph act CS: 1; FLuc inh counter: 69.1*; FLuc stim CS: 0.3; PMI activator: 1.1; PMI act satM6P: 1.1; Diaphorase inh: -2.8

Results for COCCNC(=O)CCCn1c(=O)c2cc(OC)c(OC)cc2n(CC(=O)c2ccc(Cl)cc2)c1=O ?
Diaph act CS: 0.9; FLuc inh counter: -6.1; FLuc stim CS: 1.1; PMI activator: 1.1; PMI act satM6P: 1.1; Diaphorase inh: 13.0

What do the screens show for `c1ccc2c(c1)Cn1c-2nc2ccccc21`?
Diaph act CS: 0.9; FLuc inh counter: 63.6*; FLuc stim CS: 0.4; PMI activator: 0.9; PMI act satM6P: 0.9; Diaphorase inh: 11.1

What do the screens show for `O=C(Nc1ccc(Oc2ccc(C(=O)O)c(C(=O)O)c2)cc1)c1cccs1`?
Diaph act CS: 0.9; FLuc inh counter: -0.9; FLuc stim CS: 1; PMI activator: 1; PMI act satM6P: 1; Diaphorase inh: 11.1
